Test results published in PMC2212161 (The Journal of Experimental Medicine, 1998).
Read-outs that look alike come from different tables or passages of the source. Blank lines part the entries; values can stand above or below the substance they belong to.

Assays:
[1] = tested on: NuMA; conditions: Fas-stimulated Jurkat cells; cited from earlier work
[2] = tested on: Fas-stimulated Jurkat cells; assay: Flow cytometric analysis of DNA fragmentation; assay type: cell-based, human; conditions: anti-Fas mAb 4 h, Fig. 7 B
In short: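 Jurkat cells were pretreated with inhibitor, then given anti-Fas mAb for 4 h. Cells (10⁶) were fixed in 70% ethanol for 2 h on ice, washed in PBS, and treated with 10 μg/ml RNase A for 30 min at 37°C. They were stained with 50 μg/ml propidium iodide for 30 min on ice in the dark, and PI (log scale) was recorded against forward scatter by flow cytometry.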

[3] = tested on: F19/caspase-6; conditions: cited from earlier work
[4] = tested on: Fas-stimulated Jurkat cells; assay: Mitochondrial PT; assay type: cell-based, human; conditions: Fas stimulation 4 h, Fig. 9 B
In short: (§1)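 Jurkat cells (5 × 10⁵) were pretreated 1 h with inhibitor, then stimulated with anti-Fas for 4 h. Cells were mesh-filtered and analysed at once by flow cytometry.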

[5] = tested on: F20/caspase-3-p20; assay type: cell-based, human
[6] = tested on: Fas-stimulated Jurkat cells; assay: Apoptotic body formation; assay type: cell-based, human; conditions: for Appearance of the cell population with the lowest FSC: flow cytometry; for Apoptotic body formation: phase contrast microscopy, Fig. 8
In short: (§2)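 Jurkat cells were preincubated 1 h at 37°C with inhibitor or 1% DMSO, then stimulated with anti-Fas mAb for 4 h. Cell size was read as forward scatter in flow cytometry, from PhiPhiLux-loaded or PI-stained cells. Reference was the lower FSC border of normally growing cells. Cell shape and apoptotic bodies were viewed by phase contrast microscopy.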

[7] = tested on: PAK2; assay: Immunoblotting for PAK2 cleavage in Fas-stimulated Jurkat cells; assay type: cell-based, human; conditions: Fig. 5 D
In short: (§3)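 Jurkat cells were preincubated with inhibitor, then Fas-stimulated. Whole-cell extracts were made by boiling pellets 3 min in SDS sample buffer (50 mM Tris-HCl pH 6.8, 15% sucrose, 3% SDS). Gels were 5% SDS-PAGE for NuMA (rabbit polyclonal r240-C) and 10% for PARP (mAb C-2-10) and PAK2 (rabbit anti-ste20-subdomain VI). Proteins were blotted to nitrocellulose and cleavage fragments immunodetected.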

[8] = tested on: F17/caspase-3-p17; assay: Cell-free caspase activation in Jurkat extracts triggered by caspase-8: F17; assay type: biochemical, human
[9] = tested on: caspase activity in Fas-stimulated Jurkat cells; assay: Flow cytometric analysis of intracellular caspase activity with PhiPhiLux-G2D2; assay type: cell-based, human; conditions: inhibitor 100 μM alone without Fas stimulation; data not shown
[10] = tested on: F19/caspase-6; assay: Cell-free caspase activation in Jurkat extracts triggered by caspase-8: F19; assay type: biochemical, human
[11] = tested on: F17/caspase-3-p17; assay type: cell-based, human
[12] = tested on: F20/caspase-3-p20; conditions: cited from earlier work
[13] = tested on: Fas-stimulated Jurkat cells; assay: Nuclear morphological changes; assay type: cell-based, human; conditions: inhibitor 100 μM preincubated 1 h 37°C; anti-Fas mAb 4 h; DAPI; Fig. 6
In short: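 Jurkat cells were preincubated 1 h at 37°C with inhibitor (1, 10 or 100 μM) or 1% DMSO, then stimulated with anti-Fas mAb for 4 h; unstimulated cells were kept 4 h as control. Cells were fixed with 1% glutaraldehyde, stained with 2 μg/ml DAPI, and scored microscopically for chromatin condensation, nuclear shrinkage and fragmentation.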

[14] = tested on: Caspase-8; assay: Sensitivity of caspase-8 to DMQD-CHO; assay type: biochemical; conditions: data not shown
[15] = tested on: Fas-stimulated Jurkat cells; assay: PS externalization; assay type: cell-based, human; conditions: Fas stimulation 4 h, Fig. 9 B; for PS externalization (increase in annexin V binding): inhibitor 100 μM pretreated 1 h
In short: as §1

[16] = tested on: active caspases in Jurkat cytoplasmic extracts; assay type: biochemical, human; conditions: inhibitor 10 μM; Fig. 2 A
[17] = tested on: PARP; assay: Immunoblotting for PARP cleavage in Fas-stimulated Jurkat cells; assay type: cell-based, human; conditions: Fig. 5 C
In short: as §3

[18] = tested on: F22/caspase-7; assay: Cell-free caspase activation in Jurkat extracts triggered by caspase-8: F22; assay type: biochemical, human
[19] = tested on: F19/caspase-6; assay type: cell-based, human; conditions: inhibitor 10–100 μM preincubated before Fas receptor cross-linking; Fig. 2 C
[20] = tested on: NuMA; assay: Immunoblotting for NuMA cleavage in Fas-stimulated Jurkat cells; assay type: cell-based, human; conditions: Fig. 5 B
In short: as §3

[21] = tested on: F22/caspase-7; assay type: cell-based, human
[22] = tested on: Fas-stimulated Jurkat cells; assay: Shrinkage of cytoplasm / cell size; assay type: cell-based, human; conditions: for Shrinkage of cytoplasm / decrease in cell size (FSC): Figs. 3 B and 7 B; for Fas-induced shrinkage of cells: phase contrast microscopy, Fig. 8
In short: as §2

[23] = tested on: KB epidermal carcinoma cells; conditions: inhibitor 50 μM; cited from earlier work
[24] = tested on: F20/caspase-3-p20; assay: Cell-free caspase activation in Jurkat extracts triggered by caspase-8: F20; assay type: biochemical, human; conditions: inhibitor 10 nM added before caspase-8; data not shown
[25] = tested on: pro–caspase-7; assay: Processing of pro–caspase-7 in Fas-stimulated Jurkat cells; assay type: cell-based, human; conditions: inhibitor 100 μM; same blot reprobed with anti–caspase-7 Ab; Fig. 1 B
In short: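 The affinity-labeling blot from Jurkat cells (inhibitor preincubation 1 h, anti-Fas CH-11 100 ng/ml, 4 h, serum-free RPMI-1640) was reprobed with anti-caspase-7 antibody to follow pro-caspase-7 processing.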

[26] = tested on: active caspases in Fas-stimulated Jurkat cells; assay type: cell-based, human; conditions: inhibitor 100 μM, preincubated 1 h; anti-Fas mAb 4 h; Fig. 1 A
[27] = inhibitor 100 μM pretreated 1 h
[28] = inhibitor 10–100 μM preincubated before Fas receptor cross-linking, Fig. 2 C
[29] = inhibitor 100 μM, flow cytometry
[30] = inhibitor 10 μM, preincubated 1 h, anti-Fas mAb 4 h, Fig. 1 A
[31] = inhibitor 10 nM added before caspase-8, data not shown

Substance: benzyloxycarbonyl-Val-Ala-Asp(OMe)-fluoromethylketone [zVAD-fmk]
- NuMA cleavage [1]: blocked

- Sensitivity of caspase-8 [14]: relatively insensitive
Substance: Ac-DMQD-aldehyde [DMQD-CHO]
- DNA fragmentation ([2]; inhibitor 100 μM): completely inhibited
- Concentration required to block activity of caspase-6 relative to caspase-7 ([3]; higher for caspase-6): ~10 fold
- Activity of F19/caspase-6 ([3]; inhibitor even at 100 μM): insensitive
- Mitochondrial PT [4, 27]: not affected
- Labeling of F20/caspase-3-p20 [5, 28]: suppressed
- Appearance of the cell population with the lowest FSC ([6]; inhibitor 100 μM, Figs. 3 B and 7 B): suppressed
- Apoptotic body formation ([6]; inhibitor 100 μM): formed no apoptotic bodies
- Cleavage of PAK2 ([7]; inhibitor 100 μM): suppressed
- Labeling of F17/caspase-3-p17 ([8]; inhibitor 1–2 μM, Jurkat extract preincubated, caspase-8, 4 h 37°C, Fig. 2 A): suppressed
- Increase in PhiPhiLux-G2D2 fluorescence or cell shrinkage [9]: did not induce
- Concentration preventing appearance of F19/caspase-6 ([10]; preincubation before addition of caspase-8, Fig. 2 A): 1 to 2 µM
- Labeling of F17/caspase-3-p17 [11, 28]: suppressed
- Concentrations previously shown to block the activity of F20/caspase-3-p20 [12]: 1 to 2 µM
- Nuclear morphological changes [13]: completely blocked
- PS externalization (increase in annexin V binding) [15]: suppressed
- Caspase labeling (all) [16]: loss of all labeling
- PARP cleavage ([17]; inhibitor 100 μM): only weakly inhibited
- Labeling of F22/caspase-7 ([18]; inhibitor up to 5 μM, Fig. 2 A): unhindered
- Appearance of F19/caspase-6 [19]: blocked
- Generation of the 160-kD NuMA fragment ([20]; inhibitor 100 μM): blocked
- Generation of the 180-kD NuMA fragment ([20]; inhibitor 100 μM): blocked
- Activation of caspase-7 (time course) ([21]; inhibitor 100 μM preincubated 1 h, Fig. 2 D): uninterrupted
- Labeling of F22 ([21]; inhibitor up to 100 μM, Fig. 2 C): persisted
- Shrinkage of cytoplasm / decrease in cell size (FSC) [22, 29]: proceeded to a significant degree
- Fas-induced shrinkage of cells ([22]; inhibitor 100 μM): Neither 100 μM DMQD-CHO (Fig. 8 h) nor 10 μM VEID-CHO (Fig. 8 d) affected

Substance: benzyloxycarbonyl-Asp-Glu-Val-Asp(OMe)-fluoromethylketone [zDEVD-FK]
- Fas-induced chromatin condensation and apoptotic body formation [23]: abolished

Substance: acetyl-Val-Ileu-Asp-aldehyde [VEID-CHO]
- DNA fragmentation ([2]; inhibitor 100 μM): suppresses both
- DNA fragmentation ([2]; inhibitor up to 10 μM): did not prevent
- Mitochondrial PT ([4]; inhibitor 10 μM pretreated 1 h): Neither PT nor PS externalization were affected
- Mitochondrial PT [4, 27]: markedly inhibited
- Labeling of F20/caspase-3-p20 [5, 30]: unaffected
- Appearance of the cell population with the lowest FSC ([6]; inhibitor 10 μM, Fig. 7 B): had no effect
- Apoptotic body formation ([6]; inhibitor up to 10 μM): did not prevent
- Cleavage of PAK2 ([7]; inhibitor up to 10 μM): failed to affect
- Activation of caspase-3-p17 in cell-free activation [8, 31]: minimal effects
- Activity of caspase-6 in cell-free activation [10, 31]: selectively blocked
- Labeling of F17/caspase-3-p17 [11, 30]: Suppression
- Activation of caspase-3-p20 in cell-free activation [24]: minimal effects
- Processing of pro–caspase-7 [25]: blocked
- PS externalization ([15]; inhibitor 10 μM pretreated 1 h): Neither PT nor PS externalization were affected
- PS externalization (increase in annexin V binding) [15]: markedly inhibited
- PARP cleavage ([17]; inhibitor 1 μM): did not affect
- PARP cleavage ([17]; inhibitor 10 μM): Partial blockade
- PARP cleavage ([17]; inhibitor 100 μM): markedly suppressed
- Activation of caspase-7 in cell-free activation [18, 31]: minimal effects
- Caspase labeling (all) [26]: loss of all caspase labeling
- Proteolysis yielding the 180-kD NuMA fragments ([20]; inhibitor 1 μM): not affected
- 180-kD NuMA fragment ([20]; inhibitor 10 μM): moderate decrease
- Production of the 160-kD NuMA fragment ([20]; inhibitor 1–10 μM): suppressed
- Labeling of F22/caspase-7 [21, 30]: unaffected
- Cell size (FSC) ([22]; inhibitor 10 μM, flow cytometry, Fig. 7 B): had no effect
- Fas-induced shrinkage of cells ([22]; inhibitor 10 μM): Neither 100 μM DMQD-CHO (Fig. 8 h) nor 10 μM VEID-CHO (Fig. 8 d) affected
- Shrinkage of cytoplasm / decrease in cell size (FSC) [22, 29]: markedly suppressed
- Fas-induced shrinkage of cells ([22]; inhibitor 100 μM): completely blocked

Substance: DEVD-CHO
- NuMA cleavage [1]: blocked
